Laboratory results taken from ChEMBL document CHEMBL1138668, “Structural studies on bioactive compounds. 39. Biological consequences of the structural modification of DHFR-inhibitory 2,4-diamino-6-(4-substituted benzylamino-3-nitrophenyl)-6-ethylpyrimidines ('benzoprims')” (J Med Chem, 2004).
pIC50: −log10 of the molar value.

What was measured:
HCT-116 [1] = assay: Growth inhibitory activity against human HCT116 cell line in presence of Hypoxanthine thymidine(HT); format: functional
Procedure, shortened: (§1)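 Same 4-day MTT growth assay in HCT-116 or HT29 cells, with hypoxanthine 100 µM and thymidine 20 µM (final) added together with the drug. Hypoxanthine stock was in 10 mM NaOH and thymidine in water. Readout was A550 against a time-zero plate. GI50 is the mean of three experiments.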

HT-29 [2] = assay: Growth inhibitory activity against human HT-29 cell line; format: functional
Procedure, shortened: (§2)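 HCT-116 or HT29 colon cells in RPMI 1640 with L-glutamine and 10% heat-inactivated FBS, 37 °C, 5% CO2. Cells were plated at densities suited to the growth rate and allowed to attach 4–24 h. Drug from 10 mM DMSO stocks was then added and cells incubated 4 days. MTT readout: 4 h with MTT, formazan dissolved in DMSO:glycine buffer (4:1), A550. A time-zero plate gave the starting density. Values are GI50, mean of three experiments.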

HT-29 [3] = assay: Growth inhibitory activity against human HT-29 cell line in presence of Hypoxanthine thymidine(HT); format: functional; procedure, shortened: as §1
HCT-116 [4] = assay: Growth inhibitory activity against human HCT116 cell line; format: functional; procedure, shortened: as §2
Dihydrofolate reductase = target: T1, Dihydrofolate reductase (Rattus norvegicus, UniProt Q920D2); assay: Inhibitory activity against rat liver Dihydrofolate reductase; conditions: read-out: I50
T1 sequence (Q920D2 whole entry): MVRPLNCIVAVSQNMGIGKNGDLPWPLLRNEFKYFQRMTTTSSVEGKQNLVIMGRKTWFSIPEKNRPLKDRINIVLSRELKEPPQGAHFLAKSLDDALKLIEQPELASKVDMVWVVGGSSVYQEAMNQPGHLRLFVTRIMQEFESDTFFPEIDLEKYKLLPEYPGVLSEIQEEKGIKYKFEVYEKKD

| SMILES | GI50 (HCT-116 [1]) [µM] | GI50 (HT-29 [2]) [µM] | GI50 (HT-29 [3]) [µM] | GI50 (HCT-116 [4]) [µM] | pIC50 (Dihydrofolate reductase) |
| --- | --- | --- | --- | --- | --- |
| Nc1ncc(-c2ccc(Cl)c([N+](=O)[O-])c2)cn1 | > 50 | > 50 | > 50 | > 50 | – |
| Nc1ncc(-c2ccc(NCc3ccc(Cl)cc3)c([N+](=O)[O-])c2)cn1 | 5 | 17 | 25 | 3 | – |
| CCc1nc(N)nc(N)c1-c1ccc(Cl)c([N+](=O)[O-])c1 | 38 | 3.8 | 40 | 0.25 | – |
| CCc1nc(N)nc(N)c1-c1ccc(NCc2ccccc2OC)c([N+](=O)[O-])c1 | 7.5 | 1.5 | 11.6 | 0.08 | – |
| Nc1ncc(-c2ccc(NCc3ccc(F)cc3)c([N+](=O)[O-])c2)cn1 | 47 | 41 | 38 | 48 | – |
| Nc1nc(N)c2[nH]c(Cc3ccc(Cl)c(Cl)c3)nc2n1 | – | – | – | – | 3.60 |
| CCc1nc(N)nc(N)c1-c1ccc2[nH]c(-c3ccc(F)cc3)[n+]([O-])c2c1 | 22 | 46 | 39 | 17 | – |
| CN(Cc1cnc2nc(N)nc(N)c2n1)c1ccc(C(=O)N[C@@H](CCC(=O)O)C(=O)O)cc1 [METHOTREXATE] | > 50 | 0.07 | > 50 | 0.01 | – |
| CCc1nc(N)nc(N)c1-c1ccc(NCc2ccc(Cl)c(Cl)c2)c([N+](=O)[O-])c1 | – | – | – | – | 8.10 |
| CCc1nc(N)nc(N)c1-c1ccc2[nH]c(-c3ccc(Cl)cc3)[n+]([O-])c2c1 | 9 | > 50 | > 50 | 9 | – |
| CN(Cc1ccccc1)c1ccc(-c2cnc(N)nc2)cc1[N+](=O)[O-] | > 50 | 14 | 17 | > 50 | – |
| COc1cc(NCc2ccc3nc(N)nc(N)c3c2C)cc(OC)c1OC [TRIMETREXATE] | 19 | 0.01 | 21 | 0.01 | – |
| CCc1nc(N)nc(N)c1-c1ccc2nn(-c3ccccc3)[n+]([O-])c2c1 | – | – | – | – | 5.57 |
| CCc1nc(N)nc(N)c1-c1ccc(N(C)Cc2ccccc2)c([N+](=O)[O-])c1 | 7.4 | 0.48 | 9.2 | 0.08 | – |
